Measurements from ChEMBL document CHEMBL2086242, “Synthesis and SAR studies of mono O-prenylated coumarins as potent 15-lipoxygenase inhibitors” (Eur J Med Chem, 2012).
Activity calls are given as the source filed them. The rule behind the calls is not given here.

Key:
[1] = Inhibition of soybean 15-lipoxygenase by MBTH-DMAB method; parameters: species or system Glycine max
Method in brief: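 Test sample in ethanol was preincubated 5 min at room temperature with SLO (stock 4000 units/mL) in 50 mM phosphate, pH 7.0, with an ethanol control. Linoleic acid (Tween 20/KOH) started peroxidation. After 7 min, DMAB (solution A) and then MBTH with hemoglobin at pH 5.0 (solution B) developed colour. After 5 min more, 2% SDS stopped the reaction.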

[2] = target: T1, Polyunsaturated fatty acid lipoxygenase ALOX15 (Homo sapiens, UniProt P16050); test: Inhibition of recombinant human 15-lipoxygenase by MBTH-DMAB method
T1 sequence (P16050 whole entry): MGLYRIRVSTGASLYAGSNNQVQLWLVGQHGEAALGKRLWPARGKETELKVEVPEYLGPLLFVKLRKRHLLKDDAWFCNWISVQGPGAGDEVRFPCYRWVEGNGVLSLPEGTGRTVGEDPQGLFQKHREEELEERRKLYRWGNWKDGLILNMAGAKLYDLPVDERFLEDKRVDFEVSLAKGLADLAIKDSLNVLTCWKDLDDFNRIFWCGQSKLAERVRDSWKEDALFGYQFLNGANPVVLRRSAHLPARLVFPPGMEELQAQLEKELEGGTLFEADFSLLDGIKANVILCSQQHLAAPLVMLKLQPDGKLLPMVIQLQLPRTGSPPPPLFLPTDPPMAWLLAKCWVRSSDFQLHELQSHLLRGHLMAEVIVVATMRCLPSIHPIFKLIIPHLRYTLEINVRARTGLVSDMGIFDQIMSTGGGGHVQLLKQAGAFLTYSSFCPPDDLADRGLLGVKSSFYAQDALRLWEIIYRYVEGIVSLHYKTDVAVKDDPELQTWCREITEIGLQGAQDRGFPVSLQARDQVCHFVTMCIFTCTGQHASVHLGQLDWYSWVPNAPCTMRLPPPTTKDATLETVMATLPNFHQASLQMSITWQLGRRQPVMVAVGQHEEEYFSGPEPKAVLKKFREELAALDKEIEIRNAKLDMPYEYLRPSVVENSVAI

Glycine max = test: Competitive inhibition of soybean 15-lipoxygenase at 1.25 to 5 uM by Lineweaver-Burk plot
Method in brief: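 Soybean 15-lipoxygenase activity was read by the MBTH–DMAB end-point method at linoleic acid levels of 25, 50, 100 and 200, plotted as double-reciprocal (Lineweaver–Burk) curves with and without inhibitor.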

Structure (SMILES) | IC50 [1] [µM] | IC50 [2] [µM] | inhibition (Glycine max)
CC(C)=CCC/C(C)=C/COc1cccc2oc(=O)ccc12 | 2.8 |  | 
CC(C)=CCC/C(C)=C/CC/C(C)=C/COc1ccc2ccc(=O)oc2c1 [UMBELLIPRENIN] | 3.1 |  | 
CC(C)=CCC/C(C)=C/COc1cc(=O)oc2ccccc12 | 5.6 | 42.6 | 
CC(C)=CCC/C(C)=C/CC/C(C)=C/COc1cccc2oc(=O)ccc12 | 0.8 | 3.6 | 
CC(C)=CCOc1cc(=O)oc2ccccc12 | 43.9 |  | 
CC(C)=CCC/C(C)=C/COc1cc2ccccc2oc1=O | 4.7 | > 100 | 
CC(C)=CCOc1ccc2ccc(=O)oc2c1 [7-PRENYLOXYCOUMARIN] | 60.4 |  | 
CC(C)=CCC/C(C)=C/CC/C(C)=C/COc1cc(=O)oc2ccccc12 | 3.5 |  | 
CC(C)=CCOc1cccc2oc(=O)ccc12 | 39.8 |  | 
CC(C)=CCC/C(C)=C/COc1ccc2ccc(=O)oc2c1 [AURAPTENE] | 6.3 |  | 
CC(C)=CCC/C(C)=C/COc1ccc2oc(=O)ccc2c1 | 9.6 | 6.8 | 
CC(C)=CCC/C(C)=C/COc1cccc2ccc(=O)oc12 | 8.1 |  | 
CC(C)=CCC/C(C)=C/CC/C(C)=C/COc1cccc2ccc(=O)oc12 | 5.8 |  | 
Cc1nc(N2CCN(C)CC2)nc2c1Nc1ccccc1S2 | 21.2 |  | 
CC(C)=CCC/C(C)=C/CC/C(C)=C/COc1ccc2oc(=O)ccc2c1 | 2.1 | 1.3 | 
CC(C)=CCC/C(C)=C/CC/C(C)=C/COc1ccccc1 [FARNESYL PHENYL ETHER] | 2.7 | > 50 | 
CC(C)=CCOc1ccc2oc(=O)ccc2c1 | 69.4 |  | 
O=C(O)/C=C/c1ccc(O)c(O)c1 [CAFFEIC ACID] | 39.4 |  | 
CC(C)=CCOc1cccc2ccc(=O)oc12 | 46.5 |  | 
CC(C)=CCC/C(C)=C/CC/C(C)=C/COc1cc2ccccc2oc1=O | 1.7 | > 50 | Active
CC(C)=CCOc1cc2ccccc2oc1=O | 54.4 |  | 
